Experimental data from ChEMBL document CHEMBL1154295, “Potent and selective steroidal inhibitors of 17beta-hydroxysteroid dehydrogenase type 7, an enzyme that catalyzes the reduction of the key hormones estrone and dihydrotestosterone” (J Med Chem, 2009).
Activity calls are given as the source filed them. No cut-off for these calls is given here.

What was measured:
[1] = target: T1, 3-keto-steroid reductase/17-beta-hydroxysteroid dehydrogenase 7 (Homo sapiens) (UniProt P56937); details: HEK293, at 0.3 µM
T1 sequence (whole entry): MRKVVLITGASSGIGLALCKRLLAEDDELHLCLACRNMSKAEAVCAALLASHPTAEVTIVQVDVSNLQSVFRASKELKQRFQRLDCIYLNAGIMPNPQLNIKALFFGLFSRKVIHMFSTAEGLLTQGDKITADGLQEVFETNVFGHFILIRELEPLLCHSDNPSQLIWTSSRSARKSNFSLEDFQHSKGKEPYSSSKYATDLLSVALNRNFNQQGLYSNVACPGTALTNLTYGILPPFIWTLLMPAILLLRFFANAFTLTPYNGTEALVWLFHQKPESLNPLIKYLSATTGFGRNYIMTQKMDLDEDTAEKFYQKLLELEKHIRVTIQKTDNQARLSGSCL

[2] = target: T1, 3-keto-steroid reductase/17-beta-hydroxysteroid dehydrogenase 7 (Homo sapiens); assay: Inhibition of human 17beta-HSD7 expressed in HEK293 cells assessed as inhibition of reduction of [14C]dihydrotestosterone into [14C]5alpha-androstane-3beta,17beta-diol at 3 uM after 18 hrs; type: cell-based
In short: (§1)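 Intact HEK-293 cells stably overexpressing h17β-HSD7 (pCMV-neo, G-418 selected) were plated at 500 000 cells/well in MEM with 10% fetal calf serum at 37 °C. Fresh medium received 15 000 cpm (~150 nM) [4-14C]-DHT plus ethanolic inhibitor, and cells were incubated 18 h. Steroids were extracted twice with diethyl ether. Assays were done in duplicate.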

[3] = target: T2, 17-beta-hydroxysteroid dehydrogenase type 1 (Homo sapiens) (UniProt P14061); assay: Inhibition of human 17beta-HSD1 expressed in HEK293 cells assessed as inhibition of reduction of [14C]estrone into [14C]estradiol at 0.1 uM; type: cell-based
T2 sequence (whole entry): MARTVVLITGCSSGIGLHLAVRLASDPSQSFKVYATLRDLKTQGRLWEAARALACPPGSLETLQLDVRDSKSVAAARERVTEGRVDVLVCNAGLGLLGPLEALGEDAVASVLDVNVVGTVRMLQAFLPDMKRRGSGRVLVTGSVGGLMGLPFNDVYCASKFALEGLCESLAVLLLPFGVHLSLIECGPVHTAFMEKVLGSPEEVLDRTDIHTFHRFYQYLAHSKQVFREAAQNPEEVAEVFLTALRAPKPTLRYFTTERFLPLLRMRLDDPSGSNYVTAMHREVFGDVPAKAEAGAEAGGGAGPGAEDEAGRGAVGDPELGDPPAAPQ
In short: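 Enzyme source: sonicated HEK-293 cells transfected with the h17β-HSD1 gene. Inhibitor was dissolved in ethanol and tested at final concentrations of 0.1 and 1 μM. The [14C]-E1 to [14C]-E2 assay was run as in an earlier report.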

[4] = target: T3, 3-oxo-5-alpha-steroid 4-dehydrogenase 1 (Homo sapiens) (UniProt P18405); assay: Inhibition of human 5alpha reductase 1 expressed in HEK293 cells assessed as inhibition of conversion of [14C]4-androstene-3,17-dione to [14C]5R-androstane-3,17-dione at 0.3 uM after 1 hr; type: cell-based
T3 sequence (whole entry): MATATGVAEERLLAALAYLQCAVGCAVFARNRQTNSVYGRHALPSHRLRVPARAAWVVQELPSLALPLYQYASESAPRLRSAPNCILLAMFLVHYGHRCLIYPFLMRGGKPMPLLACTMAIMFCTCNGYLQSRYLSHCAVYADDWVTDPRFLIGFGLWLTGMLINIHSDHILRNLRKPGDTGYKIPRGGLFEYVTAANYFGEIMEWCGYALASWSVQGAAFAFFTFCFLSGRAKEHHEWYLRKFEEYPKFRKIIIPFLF
In short: (§2)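 Intact HEK-293 cells transfected with pCMV-neo-h5α-reductase type 1 or type 2 were plated at 500 000 cells/well at 37 °C. They were incubated with 15 000 cpm [14C]-Δ4-dione and inhibitor (final 0.3 or 3 μM), in duplicate, for 1 h (type 1) or 3 h (type 2). Steroids were extracted and separated by TLC (toluene/EtOAc 4:1). Radioactivity gave % transformation and % inhibition.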

[5] = test system: HEK293; assay: Inhibition of human 17beta-HSD5 expressed in HEK293 cells assessed as inhibition of conversion of [14C]4-androstene-3,17-dione to [14C]testosterone at 0.3 uM after 20 hrs; type: cell-based
In short: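 Intact HEK-293 cells stably transfected with pCMV-neo-h17β-HSD5 were plated at 500 000 cells/well. They were incubated with 15 000 cpm [4-14C]-Δ4-dione and inhibitor in ethanol (0.3 or 3 μM) for 20 h at 37 °C, 5% CO2, in triplicate. Steroids were then extracted, separated and quantified.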

[6] = target: T4, 3-oxo-5-alpha-steroid 4-dehydrogenase 2 (Homo sapiens) (UniProt P31213); assay: Inhibition of human 5alpha reductase 2 expressed in HEK293 cells assessed as inhibition of conversion of [14C]4-androstene-3,17-dione to [14C]5R-androstane-3,17-dione at 0.3 uM after 3 hrs; type: cell-based
T4 sequence (whole entry): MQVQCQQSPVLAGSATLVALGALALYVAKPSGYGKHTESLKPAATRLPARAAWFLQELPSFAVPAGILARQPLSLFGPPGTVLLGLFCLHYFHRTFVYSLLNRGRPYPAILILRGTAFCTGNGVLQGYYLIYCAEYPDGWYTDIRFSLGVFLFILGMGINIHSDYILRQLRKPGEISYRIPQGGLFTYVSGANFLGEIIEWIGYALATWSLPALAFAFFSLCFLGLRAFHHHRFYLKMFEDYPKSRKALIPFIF
In short: as §2

[7] = target: T5, 3-keto-steroid reductase/17-beta-hydroxysteroid dehydrogenase 7 (Homo sapiens, UniProt P56937); assay: Inhibition of human 17beta-HSD7 expressed in HEK293 cells assessed as inhibition of reduction of [14C]estrone into [14C]estradiol after 7 hrs; type: cell-based
T5 sequence (P56937 whole entry): T1 sequence (whole entry)
In short: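 Intact HEK-293 cells stably overexpressing h17β-HSD7 were plated at 500 000 cells/well in MEM/10% FCS at 37 °C. Fresh medium received 15 000 cpm (~150 nM, below Km) [4-14C]-estrone plus ethanolic inhibitor for 7 h. Steroids were extracted with diethyl ether. Screening used two inhibitor concentrations in duplicate or triplicate and is reported as % inhibition of E1→E2.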

[8] = target: T1, 3-keto-steroid reductase/17-beta-hydroxysteroid dehydrogenase 7 (Homo sapiens); assay: Inhibition of human 17beta-HSD7 expressed in HEK293 cells assessed as inhibition of reduction of [14C]dihydrotestosterone into [14C]5alpha-androstane-3beta,17beta-diol at 0.3 uM after 18 hrs; type: cell-based
In short: as §1

[9] = target: T1, 3-keto-steroid reductase/17-beta-hydroxysteroid dehydrogenase 7 (Homo sapiens); details: HEK293, at 3 µM

Compound | inhibition [1] [%] | inhibition [2] [%] | also measured
CC1(C)CC[C@@]2(CC[C@H]3[C@@H]4CC[C@H]5NC(=O)CC[C@]5(C)[C@H]4CC[C@@]32C)OC1=O | – | 69 | inhibition [3]: inactive; inhibition [4]: inactive; inhibition [5]: 90%; inhibition [6]: inactive
CCCCCCCN(C)C1CC[C@H]2[C@@H]3CC[C@H]4NC(=O)CC[C@]4(C)[C@H]3CC[C@]12C (stereo not given in full) | – | 69 | –
CN1C(=O)CC[C@]2(C)[C@H]3CC[C@@]4(C)[C@@H](CC[C@@]45CCC(C)(C)C(=O)O5)[C@@H]3CC[C@@H]12 | – | 69 | IC50 [7]: 116 nM; inhibition [3]: inactive; inhibition [4]: Active; inhibition [5]: 90%
CC(=O)C1CC[C@@]2(CC[C@H]3[C@@H]4CCc5cc(O)ccc5[C@H]4CC[C@@]32C)OC1=O (stereo not given in full) | 2.1 | – | inhibition [9]: 14.8%
COc1cc2c(cc1S(N)(=O)=O)CC[C@@H]1[C@@H]2CC[C@@]2(C)[C@H]1CCC2(O)Cc1ccc(C(C)(C)C)cc1 (stereo not given in full) | 0 | – | inhibition [9]: 6.4%
C[C@]12CC[C@@H]3c4ccc(O)cc4CC[C@H]3[C@@H]1CC[C@@H]2O | 1.1 | – | inhibition [9]: 0%

Now from value to compound, other results behind:

inhibition [1] [%] | inhibition [2] [%] | Compound | also measured
84 | 69 | CCCCCCCN(C(=O)c1c(F)cccc1F)[C@H]1CC[C@H]2[C@@H]3CC[C@H]4N(C)C(=O)CC[C@]4(C)[C@H]3CC[C@]12C | –
– | 69 | CCCCCCCN(C)[C@H]1CC[C@H]2[C@@H]3CC[C@H]4N(C)C(=O)CC[C@]4(C)[C@H]3CC[C@]12C | IC50 [7]: 189 nM; inhibition [6]: inactive
– | 69 | CCCCCCCCCCN(C=O)C1CC[C@H]2[C@@H]3CC[C@H]4N(C)C(=O)CC[C@]4(C)[C@H]3CC[C@]12C (stereo not given in full) | IC50 [7]: 195 nM; inhibition [8]: 49%
84 | 69 | CCCCCCCN(C(=O)c1ccc(F)cc1)[C@H]1CC[C@H]2[C@@H]3CC[C@H]4N(C)C(=O)CC[C@]4(C)[C@H]3CC[C@]12C | –
94 | 69 | CCCCCCCN(C=O)[C@H]1CC[C@H]2[C@@H]3CC[C@H]4N(C)C(=O)CC[C@]4(C)[C@H]3CC[C@]12C | –
76 | 69 | CCCCCCCN(CCCC)[C@H]1CC[C@H]2[C@@H]3CC[C@H]4N(C)C(=O)CC[C@]4(C)[C@H]3CC[C@]12C | inhibition [6]: inactive
– | 69 | CCCCCCCCCCN(C=O)C1CC[C@H]2[C@@H]3CC[C@H]4NC(=O)CC[C@]4(C)[C@H]3CC[C@]12C (stereo not given in full) | –
17.6 | – | CN1C(=O)CC[C@]2(C)[C@H]3CC[C@]4(C)[C@@H](N(C=O)C5CC5)CC[C@H]4[C@@H]3CC[C@@H]12 | inhibition [9]: 41.2%
